Laboratory results: ChEMBL document CHEMBL1811836, “Probes for narcotic receptor mediated phenomena. Part 42: synthesis and in vitro pharmacological characterization of the N-methyl and N-phenethyl analogues of the racemic ortho-c and para-c oxide-bridged phenylmorphans” (Bioorg Med Chem, 2011)

Legend:
[1] = target: T1, Mu-type opioid receptor (Homo sapiens, UniProt P35372); test: Displacement of [3H]DAMGO from human recombinant mu opioid receptor expressed in CHO cells after 2 hrs by liquid scintillation counting; format: cell-based
[2] = target: Delta-type opioid receptor (Homo sapiens, UniProt P41143); test: Displacement of [3H]DADLE from human recombinant delta opioid receptor expressed in recombinant hDOR-CHO cells after 2 hrs by liquid scintillation counting; format: cell-based
In short: (§1)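 Membranes from stably transfected hDOR-CHO or hKOR-CHO cells, washed in ice-cold 10 mM Tris-HCl pH 7.4. Binding in 50 mM Tris-HCl pH 7.4 with protease inhibitors, about 30 µg protein per tube. Radioligand about 2 nM against 10 drug concentrations, triplicate, 2 h at 25 °C, GF/B filtration.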

[3] = target: T2, Kappa-type opioid receptor (Homo sapiens, UniProt P41145); test: Displacement of [3H]U69,593 from human recombinant kappa opioid receptor expressed in CHO cells after 2 hrs by liquid scintillation counting; format: cell-based; in short: as §1
[4] = target: T1, Mu-type opioid receptor; test: Ratio of naloxone Ke to compound Ke for human mu opioid receptor
[5] = target: T1, Mu-type opioid receptor; test: Ratio of morphine Ki to compound Ki for human mu opioid receptor
[6] = species: Homo sapiens; test: Selectivity ratio Ki for human kappa opioid receptor to Ki for human mu opioid receptor
In short: (§2)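 Ki values from radioligand displacement on membranes of stably transfected human receptor CHO cells. […] Incubation 2 h at 25 °C, triplicate, filtration. Ki from pooled logistic IC50 by Cheng-Prusoff; ratio taken against the MOR Ki.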

[7] = species: Homo sapiens; test: Selectivity ratio Ki for human delta opioid receptor to Ki for human mu opioid receptor; in short: as §2
[8] = target: T2, Kappa-type opioid receptor; settings: CHO

T1 sequence (P35372 whole entry): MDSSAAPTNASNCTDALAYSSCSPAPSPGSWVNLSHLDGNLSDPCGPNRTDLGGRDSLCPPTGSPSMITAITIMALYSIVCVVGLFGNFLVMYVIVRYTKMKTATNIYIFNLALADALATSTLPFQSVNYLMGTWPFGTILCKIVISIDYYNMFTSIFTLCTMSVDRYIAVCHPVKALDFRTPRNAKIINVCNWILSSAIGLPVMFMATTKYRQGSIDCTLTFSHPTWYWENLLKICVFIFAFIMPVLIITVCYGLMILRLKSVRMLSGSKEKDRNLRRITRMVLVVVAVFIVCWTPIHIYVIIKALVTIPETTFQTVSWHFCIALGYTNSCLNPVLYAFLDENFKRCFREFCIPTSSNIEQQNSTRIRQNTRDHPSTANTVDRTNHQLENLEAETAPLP
T2 sequence (P41145 whole entry): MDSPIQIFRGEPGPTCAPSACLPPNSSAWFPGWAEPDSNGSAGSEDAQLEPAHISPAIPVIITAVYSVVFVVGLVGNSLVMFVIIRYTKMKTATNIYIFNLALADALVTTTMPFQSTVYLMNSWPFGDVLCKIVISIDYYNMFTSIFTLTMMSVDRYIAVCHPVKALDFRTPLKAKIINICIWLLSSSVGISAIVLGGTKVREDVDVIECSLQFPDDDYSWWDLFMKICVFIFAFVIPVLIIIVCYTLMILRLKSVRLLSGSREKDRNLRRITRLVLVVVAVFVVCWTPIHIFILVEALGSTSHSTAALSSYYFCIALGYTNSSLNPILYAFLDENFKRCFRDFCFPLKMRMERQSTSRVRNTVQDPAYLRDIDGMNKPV
Chain of Delta-type opioid receptor (P41143 whole entry): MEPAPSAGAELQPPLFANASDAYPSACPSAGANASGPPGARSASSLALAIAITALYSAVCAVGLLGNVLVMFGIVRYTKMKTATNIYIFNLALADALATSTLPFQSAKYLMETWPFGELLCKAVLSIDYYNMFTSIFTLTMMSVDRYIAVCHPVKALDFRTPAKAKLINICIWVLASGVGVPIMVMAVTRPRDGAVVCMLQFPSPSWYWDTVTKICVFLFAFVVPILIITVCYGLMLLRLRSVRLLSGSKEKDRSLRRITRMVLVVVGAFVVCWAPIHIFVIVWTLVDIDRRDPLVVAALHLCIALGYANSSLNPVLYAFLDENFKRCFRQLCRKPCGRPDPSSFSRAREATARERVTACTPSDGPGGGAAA

| Compound | Ki [1] [µM] | Ki [2] [µM] | Ki [3] [µM] | Ratio Ke [4] | Ratio Ki [5] | Ratio Ki [6] | Ratio Ki [7] | Ke [8] [nM] |
| --- | --- | --- | --- | --- | --- | --- | --- | --- |
| CN1C[C@H]2Oc3c(O)cccc3[C@@]23CCC[C@@H]1C3 (relative stereo) | 0.619 | > 5.2 | > 40 |  |  |  |  |  |
| CN1C[C@H]2Oc3ccc(O)cc3[C@@]23CCC[C@@H]1C3 (relative stereo) | 1.5 | > 5.2 | 1.08 |  |  |  |  |  |
| Oc1ccc2c(c1)[C@]13CCC[C@H](C1)N(CCc1ccccc1)C[C@H]3O2 (relative stereo) | 0.067 | 1.25 | 1.23 |  |  |  |  |  |
| Oc1cccc2c1O[C@@H]1CN(CCc3ccccc3)[C@@H]3CCC[C@]21C3 (relative stereo) | 0.0011 | 1.23 | 0.051 | 3 | 2 | 50 | 1200 | 1.79 |
